Test results taken from ChEMBL document CHEMBL1151428, “Capability of 11 antipneumococcal antibiotics to select for resistance by multistep and single-step methodologies” (2007).
≈ marks a conversion by molar mass, not a printed value.

Key:
Format in all cases: functional
[1] = tested on: Streptococcus pneumoniae; assay: Antimicrobial activity against drug-resistant Streptococcus pneumoniae isolate 1635 after 49 passages with clarithromycin measured after 10 antibiotic-free subculture by multi-step resistance selection technique
[2] = tested on: Streptococcus pneumoniae; assay: Antimicrobial activity against drug-resistant Streptococcus pneumoniae isolate 1635 after 14 passages by multi-step resistance selection technique
In short: (§1)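 Daily serial passage in subinhibitory drug levels in 1 ml cation-adjusted Mueller-Hinton broth with 5% lysed horse blood; fresh broth for tigecycline. Each day, 10 μl were taken from the tube one to two dilutions below the MIC whose turbidity matched the growth control, and used to set the next MIC. […] MIC by macrodilution.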

[3] = tested on: Streptococcus pneumoniae; assay: Antimicrobial activity against drug-resistant Streptococcus pneumoniae isolate 3274 by NCCLS M7-A7 method
[4] = tested on: Streptococcus pneumoniae; assay: Antimicrobial activity against drug-resistant Streptococcus pneumoniae isolate 3676 after 44 passages with clarithromycin measured after 10 antibiotic-free subculture by multi-step resistance selection technique
[5] = tested on: Streptococcus pneumoniae; assay: Antimicrobial activity against drug-resistant Streptococcus pneumoniae isolate 1635 after 14 passages with clindamycin measured after 10 antibiotic-free subculture by multi-step resistance selection technique
[6] = tested on: Streptococcus pneumoniae; assay: Antimicrobial activity against drug-resistant Streptococcus pneumoniae isolate 1635 after 14 passages with azithromycin measured after 10 antibiotic-free subculture by multi-step resistance selection technique
In short: (§2)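 Mutants selected by daily broth passage in subinhibitory drug in cation-adjusted Mueller-Hinton broth with 5% lysed horse blood. Stability was tested by 10 daily passages on blood agar without antibiotic, then macrodilution MIC.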

[7] = tested on: Streptococcus pneumoniae; assay: Antimicrobial activity against drug-resistant Streptococcus pneumoniae isolate 2527 after 14 passages with gemifloxacin measured after 10 antibiotic-free subculture by multi-step resistance selection technique; in short: as §2
[8] = tested on: Streptococcus pneumoniae; assay: Antimicrobial activity against drug-resistant Streptococcus pneumoniae isolate 3274 after 48 passages with Telithromycin measured after 10 antibiotic-free subculture by multi-step resistance selection technique; in short: as §2
[9] = tested on: Streptococcus pneumoniae; assay: Antimicrobial activity against drug-resistant Streptococcus pneumoniae isolate 1077 by NCCLS M7-A7 method
[10] = tested on: Streptococcus pneumoniae; assay: Antimicrobial activity against drug-resistant Streptococcus pneumoniae isolate 3009 after 50 passages by multi-step resistance selection technique; in short: as §1
[11] = tested on: Streptococcus pneumoniae; assay: Antimicrobial activity against drug-resistant Streptococcus pneumoniae isolate 3009 after 19 passages with moxifloxacin measured after 10 antibiotic-free subculture by multi-step resistance selection technique; in short: as §2
[12] = tested on: Streptococcus pneumoniae; assay: Antimicrobial activity against drug-resistant Streptococcus pneumoniae isolate 1076 after 35 passages with moxifloxacin measured after 10 antibiotic-free subculture by multi-step resistance selection technique; in short: as §2
[13] = tested on: Streptococcus pneumoniae; assay: Antimicrobial activity against drug-resistant Streptococcus pneumoniae isolate 1635 by NCCLS M7-A7 method
[14] = tested on: Streptococcus pneumoniae; assay: Antimicrobial activity against drug-resistant Streptococcus pneumoniae isolate 3413 by NCCLS M7-A7 method
[15] = tested on: Streptococcus pneumoniae; assay: Antimicrobial activity against drug-resistant Streptococcus pneumoniae isolate 1077 after 49 passages with clindamycin measured after 10 antibiotic-free subculture by multi-step resistance selection technique
[16] = tested on: Streptococcus pneumoniae; assay: Antimicrobial activity against drug-resistant Streptococcus pneumoniae isolate 3665 after 50 passages by multi-step resistance selection technique
In short: (§3)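 Daily serial passage in broth at subinhibitory drug levels: 1 ml cation-adjusted Mueller-Hinton broth with 5% lysed horse blood; fresh broth for tigecycline. Each day 10 μl inoculum taken from the tube one to two dilutions below MIC matching growth-control turbidity, used to set next MIC. Continued until ≥8-fold MIC rise, minimum 14, maximum 50 passages; MIC read by macrodilution.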

[17] = tested on: Streptococcus pneumoniae; assay: Antimicrobial activity against drug-resistant Streptococcus pneumoniae isolate 3676 by NCCLS M7-A7 method
[18] = tested on: Streptococcus pneumoniae; assay: Antimicrobial activity against drug-resistant Streptococcus pneumoniae isolate 3243 after 20 passages with moxifloxacin measured after 10 antibiotic-free subculture by multi-step resistance selection technique; in short: as §2
[19] = tested on: Streptococcus pneumoniae; assay: Antimicrobial activity against drug-resistant Streptococcus pneumoniae isolate 3009 after 21 passages with gemifloxacin measured after 10 antibiotic-free subculture by multi-step resistance selection technique; in short: as §2
[20] = tested on: Streptococcus pneumoniae; assay: Antimicrobial activity against drug-resistant Streptococcus pneumoniae isolate 3009 by NCCLS M7-A7 method
[21] = tested on: Streptococcus pneumoniae; assay: Antimicrobial activity against drug-resistant Streptococcus pneumoniae isolate 3243 after 29 passages with Telithromycin measured after 10 antibiotic-free subculture by multi-step resistance selection technique; in short: as §2
[22] = tested on: Streptococcus pneumoniae; assay: Antimicrobial activity against drug-resistant Streptococcus pneumoniae isolate 3274 after 50 passages by multi-step resistance selection technique
In short: (§4)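 Daily serial passage in subinhibitory drug levels in 1 ml cation-adjusted Mueller-Hinton broth with 5% lysed horse blood; fresh broth for tigecycline. Each day, 10 μl were taken from the tube one to two dilutions below the MIC whose turbidity matched the growth control, and used to set the next MIC. MIC by macrodilution.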

[23] = tested on: Streptococcus pneumoniae; assay: Antimicrobial activity against drug-resistant Streptococcus pneumoniae isolate 2527 after 50 passages by multi-step resistance selection technique; in short: as §1
[24] = tested on: Streptococcus pneumoniae; assay: Antimicrobial activity against drug-resistant Streptococcus pneumoniae isolate 24 after 50 passages with moxifloxacin measured after 10 antibiotic-free subculture by multi-step resistance selection technique; in short: as §2
[25] = tested on: Streptococcus pneumoniae; assay: Antimicrobial activity against drug-resistant Streptococcus pneumoniae isolate 3676 after 14 passages with Telithromycin measured after 10 antibiotic-free subculture by multi-step resistance selection technique
[26] = tested on: Streptococcus pneumoniae; assay: Antimicrobial activity against drug-resistant Streptococcus pneumoniae isolate 3665 after 26 passages with clarithromycin measured after 10 antibiotic-free subculture by multi-step resistance selection technique
[27] = tested on: Streptococcus pneumoniae; assay: Antimicrobial activity against drug-resistant Streptococcus pneumoniae isolate 3665 by NCCLS M7-A7 method
[28] = tested on: Streptococcus pneumoniae; assay: Antimicrobial activity against drug-resistant Streptococcus pneumoniae isolate 1077 after 29 passages with azithromycin measured after 10 antibiotic-free subculture by multi-step resistance selection technique; in short: as §2
[29] = tested on: Streptococcus pneumoniae; assay: Antimicrobial activity against drug-resistant Streptococcus pneumoniae isolate 3665 after 38 passages with moxifloxacin measured after 10 antibiotic-free subculture by multi-step resistance selection technique
[30] = tested on: Streptococcus pneumoniae; assay: Antimicrobial activity against drug-resistant Streptococcus pneumoniae isolate 2527 after 20 passages with azithromycin measured after 10 antibiotic-free subculture by multi-step resistance selection technique; in short: as §2
[31] = tested on: Streptococcus pneumoniae; assay: Antimicrobial activity against drug-resistant Streptococcus pneumoniae isolate 24 by NCCLS M7-A7 method
[32] = tested on: Streptococcus pneumoniae; assay: Antimicrobial activity against drug-resistant Streptococcus pneumoniae isolate 24 after 14 passages with Telithromycin measured after 10 antibiotic-free subculture by multi-step resistance selection technique; in short: as §2
[33] = tested on: Streptococcus pneumoniae; assay: Antimicrobial activity against drug-resistant Streptococcus pneumoniae isolate 3413 after 50 passages by multi-step resistance selection technique; in short: as §4
[34] = tested on: Streptococcus pneumoniae; assay: Antimicrobial activity against drug-resistant Streptococcus pneumoniae isolate 3665 after 14 passages with Telithromycin measured after 10 antibiotic-free subculture by multi-step resistance selection technique
[35] = tested on: Streptococcus pneumoniae; assay: Antimicrobial activity against drug-resistant Streptococcus pneumoniae isolate 1077 after 49 passages by multi-step resistance selection technique; in short: as §1
[36] = tested on: Streptococcus pneumoniae; assay: Antimicrobial activity against drug-resistant Streptococcus pneumoniae isolate 37 after 14 passages with Telithromycin measured after 10 antibiotic-free subculture by multi-step resistance selection technique
[37] = tested on: Streptococcus pneumoniae; assay: Antimicrobial activity against drug-resistant Streptococcus pneumoniae isolate 3676 after 50 passages by multi-step resistance selection technique; in short: as §3
[38] = tested on: Streptococcus pneumoniae; assay: Antimicrobial activity against drug-resistant Streptococcus pneumoniae isolate 3243 after 33 passages with azithromycin measured after 10 antibiotic-free subculture by multi-step resistance selection technique; in short: as §2
[39] = tested on: Streptococcus pneumoniae; assay: Antimicrobial activity against drug-resistant Streptococcus pneumoniae isolate 3413 after 30 passages with Telithromycin measured after 10 antibiotic-free subculture by multi-step resistance selection technique; in short: as §2
[40] = tested on: Streptococcus pneumoniae; assay: Antimicrobial activity against drug-resistant Streptococcus pneumoniae isolate 37 by NCCLS M7-A7 method
[41] = tested on: Streptococcus pneumoniae; assay: Antimicrobial activity against drug-resistant Streptococcus pneumoniae isolate 3009 after 25 passages with clarithromycin measured after 10 antibiotic-free subculture by multi-step resistance selection technique
[42] = tested on: Streptococcus pneumoniae; assay: Antimicrobial activity against drug-resistant Streptococcus pneumoniae isolate 3009 after 18 passages with levofloxacin measured after 10 antibiotic-free subculture by multi-step resistance selection technique; in short: as §2
[43] = tested on: Streptococcus pneumoniae; assay: Antimicrobial activity against drug-resistant Streptococcus pneumoniae isolate 1076 by NCCLS M7-A7 method
[44] = tested on: Streptococcus pneumoniae; assay: Antimicrobial activity against drug-resistant Streptococcus pneumoniae isolate 3243 after 41 passages with clarithromycin measured after 10 antibiotic-free subculture by multi-step resistance selection technique
[45] = tested on: Streptococcus pneumoniae; assay: Antimicrobial activity against drug-resistant Streptococcus pneumoniae isolate 3676 after 50 passages with moxifloxacin measured after 10 antibiotic-free subculture by multi-step resistance selection technique
[46] = tested on: Streptococcus pneumoniae; assay: Antimicrobial activity against drug-resistant Streptococcus pneumoniae isolate 3243 after 50 passages by multi-step resistance selection technique; in short: as §1
[47] = tested on: Streptococcus pneumoniae; assay: Antimicrobial activity against drug-resistant Streptococcus pneumoniae isolate 3243 by NCCLS M7-A7 method
[48] = tested on: Streptococcus pneumoniae; assay: Antimicrobial activity against drug-resistant Streptococcus pneumoniae isolate 2527 by NCCLS M7-A7 method
[49] = tested on: Streptococcus pneumoniae; assay: Antimicrobial activity against drug-resistant Streptococcus pneumoniae isolate 1076 after 14 passages with Telithromycin measured after 10 antibiotic-free subculture by multi-step resistance selection technique; in short: as §2
[50] = tested on: Streptococcus pneumoniae; assay: Antimicrobial activity against drug-resistant Streptococcus pneumoniae isolate 1077 after 15 passages with Telithromycin measured after 10 antibiotic-free subculture by multi-step resistance selection technique; in short: as §2

## CCC[C@@H]1C[C@@H](C(=O)N[C@@H]([C@H]2O[C@H](SC)[C@H](O)[C@@H](O)[C@H]2O)[C@H](C)Cl)N(C)C1 [CLINDAMYCIN]
[1]
  MIC: 0.25 µg/mL (≈ 0.588 µM)
[2]
  MIC: > 64 µg/mL
[3]
  MIC: 0.016 µg/mL (≈ 0.0376 µM)
[4]
  MIC: 0.06 µg/mL (≈ 0.141 µM)
[5]
  MIC: > 64 µg/mL
[6]
  MIC: 0.03 µg/mL (≈ 0.0706 µM)
[7]
  MIC: 0.016 µg/mL (≈ 0.0376 µM)
[8]
  MIC: 0.016 µg/mL (≈ 0.0376 µM)
[9]
  MIC: 0.016 µg/mL (≈ 0.0376 µM)
[10]
  MIC: 2 µg/mL (≈ 4.71 µM)
[11]
  MIC: 0.5 µg/mL (≈ 1.18 µM)
[12]
  MIC: > 64 µg/mL
[13]
  MIC: 0.06 µg/mL (≈ 0.141 µM)
[14]
  MIC: 0.016 µg/mL (≈ 0.0376 µM)
[15]
  MIC: 8 µg/mL (≈ 18.8 µM)
[16]
  MIC: 0.03 µg/mL (≈ 0.0706 µM)
[17]
  MIC: 0.03 µg/mL (≈ 0.0706 µM)
[18]
  MIC: 0.016 µg/mL (≈ 0.0376 µM)
[19]
  MIC: 0.5 µg/mL (≈ 1.18 µM)
[20]
  MIC: 1 µg/mL (≈ 2.35 µM)
[21]
  MIC: 0.03 µg/mL (≈ 0.0706 µM)
[22]
  MIC: 0.008 µg/mL (≈ 0.0188 µM)
[23]
  MIC: 0.016 µg/mL (≈ 0.0376 µM)
[24]
  MIC: > 64 µg/mL
[25]
  MIC: 0.03 µg/mL (≈ 0.0706 µM)
[26]
  MIC: 0.03 µg/mL (≈ 0.0706 µM)
[27]
  MIC: 0.016 µg/mL (≈ 0.0376 µM)
[28]
  MIC: 4 µg/mL (≈ 9.41 µM)
[29]
  MIC: 0.03 µg/mL (≈ 0.0706 µM)
[30]
  MIC: 0.06 µg/mL (≈ 0.141 µM)
[31]
  MIC: > 64 µg/mL
[32]
  MIC: > 64 µg/mL
[33]
  MIC: 0.008 µg/mL (≈ 0.0188 µM)
[34]
  MIC: 0.03 µg/mL (≈ 0.0706 µM)
[35]
  MIC: 4 µg/mL (≈ 9.41 µM)
[36]
  MIC: > 64 µg/mL
[37]
  MIC: 0.016 µg/mL (≈ 0.0376 µM)
[38]
  MIC: 0.016 µg/mL (≈ 0.0376 µM)
[39]
  MIC: 0.06 µg/mL (≈ 0.141 µM)
[40]
  MIC: > 64 µg/mL
[41]
  MIC: 1 µg/mL (≈ 2.35 µM)
[42]
  MIC: 0.5 µg/mL (≈ 1.18 µM)
[43]
  MIC: 64 µg/mL (≈ 151 µM)
[44]
  MIC: 1 µg/mL (≈ 2.35 µM)
[45]
  MIC: 0.016 µg/mL (≈ 0.0376 µM)
[46]
  MIC: 0.03 µg/mL (≈ 0.0706 µM)
[47]
  MIC: 0.016 µg/mL (≈ 0.0376 µM)
[48]
  MIC: 0.008 µg/mL (≈ 0.0188 µM)
[49]
  MIC: > 64 µg/mL
[50]
  MIC: 8 µg/mL (≈ 18.8 µM)
